ROMK primary: ROMK potassium channel modulators, primary screen, cell-based, thallium flux, MLSMR library; ATP-sensitive inward rectifier potassium channel 1 (Homo sapiens), P48048; Tet-inducible ROMK, thallium flux fluorescence; actives lie on both sides; B-score at 10 µM; hit rate 2% among 130,000; AID 1918, 2009;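 active = signal ratio slope over the read window, or its plate-corrected B-score, at least 3 SD from the plate mean, either direction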;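 also: B-score of the F/F0 ratio slope over 7 to 12 s after thallium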
Target sequence (P48048 whole entry, looked up): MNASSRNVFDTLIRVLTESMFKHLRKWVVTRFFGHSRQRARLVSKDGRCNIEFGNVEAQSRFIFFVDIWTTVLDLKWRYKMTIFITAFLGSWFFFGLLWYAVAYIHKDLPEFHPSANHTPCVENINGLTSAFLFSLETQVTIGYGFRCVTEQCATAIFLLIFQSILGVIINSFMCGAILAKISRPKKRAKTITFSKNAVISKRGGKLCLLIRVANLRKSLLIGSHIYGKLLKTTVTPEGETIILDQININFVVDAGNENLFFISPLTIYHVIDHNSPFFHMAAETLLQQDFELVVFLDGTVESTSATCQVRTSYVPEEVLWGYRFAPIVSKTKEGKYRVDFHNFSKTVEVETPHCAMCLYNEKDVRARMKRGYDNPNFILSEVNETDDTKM
ABCG2 inh: ABCG2 efflux pump inhibitors, primary screen, multiplex with ABCB1, IgMXP3 cells, flow cytometry; Broad substrate specificity ATP-binding cassette transporter ABCG2 (Homo sapiens), Q9UNQ0; AID 1325, 2008; hit rate 0.1% among 190,000; JC-1 efflux; inhibition, % at 6.6 µM;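 active = inhibition above 80%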
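Test system: IgMXP3 (ABCG2) plus far-red-tagged CCRF-Adr (ABCB1) cells / Amount: 3 million cells/mL in well / Reagent: JC-1 transporter substrate / Timing: 10 min compound exposure, 25 °C / Signal: flow cytometry, 530 nm JC-1 signal / Read-out: percent efflux inhibition, scaled nicardipine 100% to DMSO 0% / Benchmarks: nicardipine as high control, DMSO as low control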
PMI act hi M6P: human PMI activators, high substrate, primary screen, biochemical, fluorescence intensity, near-saturating mannose 6-phosphate; Mannose-6-phosphate isomerase (Homo sapiens), P34949; activation factor at 20 µM; hit rate 0.34% among 190,000; coupled PMI enzyme assay, resazurin fluorescence, 20 min; hits give high values; 1 = untreated enzyme, 0 = substrate-free blank;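 active = activation factor of 2 or more at 20 µM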
Target sequence (P34949 whole entry, looked up): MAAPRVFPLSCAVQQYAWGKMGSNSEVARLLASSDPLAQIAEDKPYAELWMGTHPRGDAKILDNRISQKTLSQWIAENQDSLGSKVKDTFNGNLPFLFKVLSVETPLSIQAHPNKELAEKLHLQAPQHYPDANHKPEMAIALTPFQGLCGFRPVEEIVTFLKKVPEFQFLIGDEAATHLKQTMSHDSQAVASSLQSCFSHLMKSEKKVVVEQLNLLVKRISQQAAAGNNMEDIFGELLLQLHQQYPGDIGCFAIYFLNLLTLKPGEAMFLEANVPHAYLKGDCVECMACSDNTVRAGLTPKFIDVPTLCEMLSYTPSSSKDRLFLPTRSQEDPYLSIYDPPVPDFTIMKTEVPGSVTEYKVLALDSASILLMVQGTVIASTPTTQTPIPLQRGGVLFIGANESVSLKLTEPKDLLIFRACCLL
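Material: human phosphomannose isomerase with PGI, G6PDH, diaphorase coupling enzymes / Reagent: Man-6-P substrate 1.0 mM / Dosing: single compound dose of 20 µM, 1% DMSO final / Incubation: enzyme reaction with compound 20 min at room temperature / Signal: resorufin fluorescence (Ex 544/Em 590 nm) from resazurin via diaphorase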
Cl transport mod: KCC2 cotransporter modulators, thallium flux, primary screen, cell-based, HEK293 KCC2, FluoZin-2 fluorescence, MLSMR. Solute carrier family 12 member 5 (Homo sapiens), Q9H2X9. KCC2 cells, thallium flux FluoZin-2 fluorescence. B-score of Tl+ flux slope (higher = more flux/activation; lower = inhibition) at 10 µM. hit rate 2.2% among 190,000. AID 1456, 2008;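 active = thallium flux slope and its plate-corrected score both differing from the plate sample mean at a set confidence after two filtering rounds, in either direction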;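 also: slope of fluorescence scaled to starting intensity during 10 to 20 s after thallium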
ABCB1 inh: ABCB1 efflux pump inhibitors, primary screen, cell-based, multiplex, flow cytometry, ABCG2 counter-screen. CCRF-Adr cells, JC-1 efflux. inhibition, % at 6.6 µM. hit rate 0.067% among 190,000. ATP-dependent translocase ABCB1 (Homo sapiens), P08183; in the data active = inhibition above about 40%;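 also: higher value means more JC-1 retained so stronger ABCB1 efflux block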
PMI act: activators of human PMI, primary screen, biochemical, fluorescence intensity, near-Km mannose 6-phosphate; purified human PMI, coupled resazurin fluorescence, 20 min; hits give high values; 1 = vehicle control, 0 substrate-free wells; hit rate 0.005% among 190,000; activation factor at 20 µM; Mannose-6-phosphate isomerase (Homo sapiens), P34949;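 active = activation factor of 2 or more at 20 µM, relative to plate controls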
KCC2 sec1: KCC2 modulators in sodium-free buffer, confirmation, cell-based, HEK293 KCC2, thallium flux, secondary assay. AID 1713, 2009. normalised thallium flux (F/F0 slope) at 10 µM. hit rate 15% among 3,700. FluoZin2 fluorescence; hits give high values. shares compounds with Cl transport mod;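 active = thallium flux slope above the same plate's solvent-only control mean plus 3 SD; inconclusive = the two replicate wells disagree; inactive = no significant difference from solvent-only control wells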
KCC2 bumet counter: thallium flux persisting under bumetanide in KCC2 cells, confirmation, counter-screen for KCC2 modulator project, cell-based, HEK293 KCC2, FluoZin2, secondary assay 3. hit rate 49% among 3,700. AID 1714, 2009. shares compounds with Cl transport mod. HEK293-KCC2 + bumetanide/ouabain; hits give high values. normalized thallium flux at 10 µM;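 active = thallium entry rate above the same plate's blocked-transporter control wells by more than 3 SD; inconclusive = the two repeat wells disagree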;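 also: raw slope of fluorescence over initial fluorescence between 10 and 20 s after thallium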
KCC2 secondary2: KCC2 modulators without ouabain present, confirmation, cell-based, HEK293 KCC2, thallium flux, FluoZin2, secondary assay 2 | shares compounds with Cl transport mod | thallium flux FluoZin2 fluorescence; actives lie on both sides; F/F0 rise rate, 10–20 s post-thallium | normalized thallium flux at 10 µM | hit rate 23% among 3,700 | AID 1715, 2009;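 active = thallium flux slope more than 3 SD above or below the plate's solvent-only control mean, mostly below; inconclusive = the two repeat wells disagreed; inactive = no significant shift from solvent-only controls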
HEK293 Tl flux: thallium flux modulation in parental HEK cells, confirmation, counter-screen for KCC2 modulator project, cell-based, counterscreen 1; AID 1716, 2009; shares compounds with Cl transport mod; HEK293 parental cells, thallium flux FluoZin2, ouabain; baseline-ratio fluorescence slope, 10–20 s after thallium; thallium flux rate (normalised fluorescence) at 10 µM; hit rate 46% among 3,700;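 active = thallium flux rate significantly above the same plate's solvent-only control wells, beyond their mean plus 3 SD; inconclusive = the two replicate wells gave conflicting results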
KCC2 retest ouab: KCC2 inhibitors and activators, ouabain retest, confirmation, HEK-KCC2 cells | shares compounds with Cl transport mod | HEK293-KCC2, thallium flux FluoZin2 fluorescence; bidirectional: low = inhibitor, high = activator | raw Tl+ flux slope (below DMSO = inhibition, above = activation) at 10 µM | hit rate 48% among 3,700;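 active = thallium flux slope beyond 3 SD from same-plate DMSO control mean in most replicates, usually higher, sometimes lower; inconclusive = repeat tests gave conflicting results; inactive = no significant difference from controls in most replicates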;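 also: slope of initial-normalized fluorescence between seconds 10 and 20 after thallium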
HEK counter2: native HEK Tl+ uptake effects, second counter-screen – HEK cells, counterscreen 2, counter-screen for KCC2 modulator project, confirmation; shares compounds with Cl transport mod; HEK293 parental, thallium flux FluoZin-2 fluorescence slope; AID 1718, 2009; thallium flux slope at 10 µM; hit rate 33% among 3,700;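 active = thallium flux slope above the same plate's solvent-control mean plus 3 SD in both duplicate wells; inconclusive = duplicate wells that disagreed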;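 also: run without ouabain in cells lacking the KCC2 cotransporter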
Of the large screens only hits and unclear results are named; the others gave an inactive call (follow-up assays come after a bar, where shown). A selection: hits, their analogues and other compounds. The true share with any hit is near 3.3%.

O=C(Nc1cc(=O)[nH]c2nc(-c3ccccc3)nn12)c1ccccc1Cl	Cl transport mod -3.2 (no result: ABCG2 inh, PMI act hi M6P, ABCB1 inh, PMI act) | KCC2 sec1 inactive | KCC2 bumet counter inactive | KCC2 secondary2 inactive | HEK293 Tl flux inactive | KCC2 retest ouab inconclusive | HEK counter2 inconclusive
Cc1cc(C)c[n+](-c2[nH]c(=O)sc2/C=N/N=C(\N)[S-])c1	none
CC(C)Cn1c(-c2csc3c2CCCC3)n[nH]c1=S	Cl transport mod 4.8 (no result: ROMK primary) | KCC2 sec1 inactive | KCC2 bumet counter 0.033 | KCC2 secondary2 inactive | HEK293 Tl flux 0.011 | KCC2 retest ouab 0.029 | HEK counter2 inactive
CC(C)(C)NC(=O)C(=O)NNC(=O)c1cccc(Br)c1	Cl transport mod 33 | KCC2 sec1 0.00965 | KCC2 bumet counter 0.0539 | KCC2 secondary2 0.0466 | HEK293 Tl flux 0.0474 | KCC2 retest ouab 0.0502 | HEK counter2 0.0283
COc1ccccc1-c1nnc2sc(COc3ccccc3)nn12	none | KCC2 sec1 inactive | KCC2 bumet counter inconclusive | KCC2 secondary2 0.024 | HEK293 Tl flux 0.0064 | KCC2 retest ouab 0.015 | HEK counter2 inconclusive
CC1(C(=O)OCC(=O)Nc2ccc3ccccc3c2)CC1(Cl)Cl (centres undefined)	none
CCOC(=O)C1(CCCc2ccccc2)CCN(C(=O)C2CCCO2)CC1 (centres undefined)	none
Cc1cccc(-c2nnc(NC(=O)c3ccc(Cl)cc3)o2)c1	Cl transport mod 91.4 (no result: ROMK primary) | KCC2 sec1 0.0704 | KCC2 bumet counter 0.162 | KCC2 secondary2 0.0775 | HEK293 Tl flux inconclusive | KCC2 retest ouab 0.121 | HEK counter2 0.0716
O=[N+]([O-])c1ccc(N2CCN(c3ccc(Cl)nn3)CC2)cc1NC1CC1	none (no result: ABCG2 inh, PMI act hi M6P, ABCB1 inh, PMI act)
CCOC(=O)NNc1ccccc1	none (no result: ROMK primary, ABCG2 inh, PMI act hi M6P, ABCB1 inh, PMI act)
O=C(NC(=S)NCCC1=CCCCC1)c1cccnc1	Cl transport mod 14 | KCC2 sec1 inactive | KCC2 bumet counter 0.036 | KCC2 secondary2 inactive | HEK293 Tl flux 0.013 | KCC2 retest ouab inconclusive | HEK counter2 0.011
c1ccc2oc(-c3ccc(Nc4nc(N5CCCC5)nc(N5CCOCC5)n4)cc3)nc2c1	none
CCCN=C1N/C(=C\c2ccco2)C(=O)N1c1ccccc1	none
CC(C)(C)C(=O)/C=c1\s/c(=C\c2ccc(-c3ccc([N+](=O)[O-])cc3)o2)c(=O)n1CC(=O)NC(N)=O	none (no result: Cl transport mod)
CCOc1ccc(NC(=O)c2cc3c(=O)n(C)c4ccccc4c3n2C)cc1	none (no result: ROMK primary) | KCC2 sec1 inactive | KCC2 bumet counter inactive | KCC2 secondary2 inactive | HEK293 Tl flux inactive | KCC2 retest ouab inconclusive | HEK counter2 inactive
Clc1ccc(-c2nnc3sc(Cc4cccs4)nn23)c(Cl)c1	none (no result: Cl transport mod) | KCC2 sec1 inactive | KCC2 bumet counter inactive | KCC2 secondary2 inactive | HEK293 Tl flux inactive | KCC2 retest ouab 0.018 | HEK counter2 0.011
CCOC(=O)N1CCN(C(=S)NC(=O)c2ccc(Br)cc2)CC1	Cl transport mod 17 | KCC2 sec1 0.023 | KCC2 bumet counter 0.059 | KCC2 secondary2 inactive | HEK293 Tl flux inconclusive | KCC2 retest ouab inactive | HEK counter2 0.013
C=CCN=c1scc(-c2ccc(F)cc2)n1/N=C/c1ccccn1	none (no result: ROMK primary)
CCc1ccc(S(=O)(=O)Nc2cc(SCC(=O)O)c(O)c3ccccc23)cc1	none
COc1cccc(NC(=S)N/N=C2\CC3CCC2(C)C3(C)C)c1 (centres undefined)	Cl transport mod 10.9 | KCC2 sec1 inactive | KCC2 bumet counter 0.0272 | KCC2 secondary2 inconclusive | HEK293 Tl flux 0.0244 | KCC2 retest ouab 0.031 | HEK counter2 0.0301
C=CCNC(=S)N/N=C/c1ccc(C(F)(F)F)cc1	Cl transport mod 3.55 | KCC2 sec1 inactive | KCC2 bumet counter 0.0158 | KCC2 secondary2 inactive | HEK293 Tl flux inconclusive | KCC2 retest ouab inconclusive | HEK counter2 inconclusive
COC(=O)COc1c(Cl)cc(Cl)c2ccc(C)nc12	Cl transport mod 6.2 | KCC2 sec1 inactive | KCC2 bumet counter 0.011 | KCC2 secondary2 inactive | HEK293 Tl flux 0.011 | KCC2 retest ouab inactive | HEK counter2 0.014
Brc1ccccc1-c1nnc2sc(Cc3ccccc3)nn12	Cl transport mod -4.1 (no result: ROMK primary) | KCC2 sec1 inactive | KCC2 bumet counter inactive | KCC2 secondary2 inconclusive | HEK293 Tl flux inconclusive | KCC2 retest ouab 0.013 | HEK counter2 inactive
O=C(CCNC(=O)c1ccco1)Nc1ccc(N2CCOCC2)cc1	none
CSc1nc(C)cc(Oc2ccc(OCCOc3ccccc3)nn2)n1	Cl transport mod -5.9 (no result: ROMK primary) | KCC2 sec1 inactive | KCC2 bumet counter inactive | KCC2 secondary2 inactive | HEK293 Tl flux inactive | KCC2 retest ouab 0.0161 | HEK counter2 inactive
